Calls of active or inactive are those of the source. The rule behind the calls is not given here.
Key:
HeLa = assay: Cytotoxicity against human HeLa cells after 48 hrs by sulforhodamine B assay; format: functional, cell-based
Method in brief: (§1)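 Cells seeded at 5000/well, incubated overnight at 37 °C, then exposed 48 h to 0.1 µM-100 µM compound from DMSO stock (final DMSO ≤0.25%); 0.25% DMSO vehicle and 10 μM doxorubicin controls. Fixed, stained with sulforhodamine B, absorbance normalized to untreated cells; 4-parameter logistic fit gives IC50, mean ± SD of two independent assays.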

HT-29 = assay: Cytotoxicity against human HT-29 cells after 48 hrs by sulforhodamine B assay; format: functional, cell-based; details: HT-29, 48 h; method in brief: as §1
Caco-2 = assay: Cytotoxicity against human Caco2 cells after 48 hrs by sulforhodamine B assay; format: functional, cell-based; details: Caco-2, 48 h; method in brief: as §1
HepG2 [1] = assay: Cytotoxicity against human HepG2 cells after 48 hrs by sulforhodamine B assay; format: functional, cell-based; details: HepG2, 48 h; method in brief: as §1
[2] = Cytotoxicity against mouse Hepa1-6 cells after 48 hrs by sulforhodamine B assay; details: Hepa1-6, 48 h
[3] = Cytotoxicity against mouse Hepa1-6 cells at 50 uM after 48 hrs by sulforhodamine B assay
NIH3T3 = assay: Cytotoxicity against […] cells after 48 hrs by sulforhodamine B assay; format: functional, cell-based; details: Mus musculus, NIH3T3, 48 h; method in brief: as §1
HepG2 [4] = assay: Cytotoxicity against human HepG2 cells at 2 times IC50 after 48 hrs by sulforhodamine B assay; format: functional
Method in brief: (§2)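 HepG2 seeded at 5000 cells/well and treated at twice each compound's calculated IC50 for 24, 48 or 72 h. Cells fixed and viability read by SRB absorbance, normalized to untreated. Three independent experiments run in duplicate; mean ± SD.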

HepG2 [5] = assay: Induction of apoptosis in human HepG2 cells assessed as increase in caspase3/7 activity; format: functional, cell-based
HepG2 [6] = assay: Cytotoxicity against human HepG2 cells at 2 times IC50 after 24 hrs by sulforhodamine B assay; format: functional; method in brief: as §2
HepG2 [7] = assay: Inhibition of anchorage-independent growth of human HepG2 cells at 12.5 uM after 7 days by soft agar colony formation assay; format: functional; details: HepG2, 168 h, read-out: GI
Method in brief: (§3)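 HepG2 at 5000 cells/well in top soft agar, exposed to compound for 7 days with compound and fresh medium replaced once on day 4. Agar solubilized on day 7 and cells quantified by fluorescence (485–520 nm filters). Duplicate wells per dose, SD shown.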

HepG2 [8] = assay: Inhibition of anchorage-independent growth of human HepG2 cells at 25 uM after 7 days by soft agar colony formation assay; format: functional; details: HepG2, 168 h, read-out: GI; method in brief: as §3
HepG2 [9] = assay: Cytotoxicity against human HepG2 cells at 2 times IC50 after 72 hrs by sulforhodamine B assay; format: functional; method in brief: as §2
[10] = Cytotoxicity against […] cells after 48 hrs by sulforhodamine B assay; format: functional, cell-based; details: Hepa1-6, 48 h; method in brief: as §1
HepG2 [11] = assay: Induction of apoptosis in human HepG2 cells assessed as increase in DNA fragmentation by TUNEL assay; format: functional, cell-based
Hepa1-6 [12] = assay: Cytotoxicity against […] cells at 2.5 to 5 uM after 48 hrs by MTS assay; format: functional, cell-based
Method in brief: (§4)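 Fresh CD-1 mouse hepatocytes (Williams' E medium) or Hepa1-6 (DMEM, 10% FBS), plated, incubated overnight at 37 °C; media refreshed, then 0.5, 2.5, 5 and 10 μM compound for 48 h. MTS reagent added for 4 h at 37 °C, 5% CO2; A490 normalized to untreated cells. Two independent experiments in duplicate, mean ± SD.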

Hepatocyte = assay: Cytotoxicity against CD1 mouse hepatocytes at 10 uM after 48 hrs by MTS assay; format: cell-based; method in brief: as §4
Hepa1-6 [13] = assay: Cytotoxicity against mouse Hepa1-6 cells at 2.5 to 5 uM after 48 hrs by MTS assay

Row | Structure (SMILES) | IC50 (HeLa) [µM] | IC50 (HT-29) [µM] | IC50 (Caco-2) [µM] | IC50 (HepG2 [1]) [µM] | IC50 [2] [µM] | Activity [3] [%] | IC50 (NIH3T3) [µM] | Activity (HepG2 [4]) [%] | Activity (HepG2 [5]) | Activity (HepG2 [6]) [%] | inhibition of growth at 12.5 µM (HepG2 [7]) [%] | inhibition of growth at 25 µM (HepG2 [8]) [%] | Activity (HepG2 [9]) [%] | IC50 [10] [µM] | Activity (HepG2 [11]) | Activity (Hepa1-6 [12]) | Activity (Hepatocyte) | Activity (Hepa1-6 [13])
1 | c1cc2ccc3ccc(-n4cccc4)c4ccc(c1)c2c34 | 17.7 | 24.3 | > 50 | > 50 |  |  |  |  |  |  |  |  |  |  |  |  |  | 
2 | c1ccc2c(c1)ccc1c3ccccc3c(-n3cccc3)cc21 | > 50 | > 50 | > 50 | > 50 | 0.7 | 50 | > 50 |  |  |  |  |  |  |  |  |  |  | 
3 | c1ccc2c(c1)ccc1cc(-n3cccc3)ccc12 | > 50 | > 50 | > 50 | 13.4 |  |  | 2.1 | >50 | inactive | 20 | > 80 | > 60 | >50 | 3.9 | inactive | Active | Non-toxic | 
4 | c1cnc2c(c1)cc(-n1cccc1)c1cccnc12 | 27.9 | 4.2 |  | 3 | 3.4 |  | 1.9 | >50 | inactive | 20 | > 80 | > 60 | >50 |  | inactive |  | Non-toxic | Active
5 | c1ccn(C23CC4CC(CC(C4)C2)C3)c1 | 12.9 | 11.9 | > 50 | 38.6 | 19.9 |  | 24 |  |  |  |  |  |  |  |  |  |  | 
